Results: ChEMBL document CHEMBL3244315, “Synthesis and antitumor properties of some isoindolylalkylphosphonium salts” (J Med Chem, 1978)

Experiments:
P388 [1] = test: Antitumor activity against mouse P388 cells allografted in mouse at 3.13 mg/kg, ip; format: functional; settings: route intraperitoneal
In short: (§1)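 P-388 lymphocytic leukemia in mice, run by NCI Division of Cancer Treatment standard protocol. Drug given intraperitoneally once daily on days 1-9, dose in mg/kg, with H2O, H2O + Tween 80 or saline as vehicle. Read-out is T/C = treated/control mean or median survival time × 100, and ≥125% counts as significant. Active results were repeated in at least one more experiment.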

P388 [2] = test: Antitumor activity against mouse P388 cells allografted in mouse at 6.25 mg/kg, ip; format: functional; settings: route intraperitoneal; in short: as §1
P388 [3] = test: Antitumor activity against mouse P388 cells allografted in mouse at 12.5 mg/kg, ip; format: functional; settings: route intraperitoneal; in short: as §1
P388 [4] = test: Antitumor activity against mouse P388 cells allografted in mouse at 18.8 mg/kg, ip; format: functional; settings: route intraperitoneal; in short: as §1
P388 [5] = test: Antitumor activity against mouse P388 cells allografted in mouse at 9 mg/kg, ip; format: functional; settings: route intraperitoneal; in short: as §1
P388 [6] = test: Antitumor activity against mouse P388 cells allografted in mouse at 100 mg/kg, ip; format: functional; settings: route intraperitoneal; in short: as §1
P388 [7] = test: Antitumor activity against mouse P388 cells allografted in mouse at 25 mg/kg, ip; format: functional; settings: route intraperitoneal; in short: as §1
P388 [8] = test: Antitumor activity against mouse P388 cells allografted in mouse at 6 mg/kg, ip; format: functional; settings: route intraperitoneal; in short: as §1
P388 [9] = test: Antitumor activity against mouse P388 cells allografted in mouse at 50 mg/kg, ip; format: functional; settings: route intraperitoneal; in short: as §1
Mus musculus = test: Toxicity in mouse P388 cells allografted mouse at 25 mg/kg, ip; format: organism-based; parameters: dose 25 mg/kg, route intraperitoneal; settings: in vivo

**Q.** How did the T/C (P388 [1]; dose 6.25 mg/kg, in the assay text read “at 6.25 mg/kg” for “at 3.13 mg/kg”) turn out when `[Br-].c1ccc([P+](CCN2Cc3ccccc3C2)(c2ccccc2)c2ccccc2)cc1` was run?
**A.** 114%

**Q.** What about the T/C (P388 [2]) of the same molecule?
**A.** 114%

**Q.** How did the T/C (P388 [1]; dose 3.13 mg/kg) turn out when `BrCC[P+](c1ccccc1)(c1ccccc1)c1ccccc1.[Br-]` was run?
**A.** 127%

**Q.** For `O=C1c2ccccc2C(=O)N1CC[P+](c1ccccc1)(c1ccccc1)c1ccccc1.[Br-]`, which T/C (P388 [3]) is on record?
**A.** 160%

**Q.** `O.O=C1c2ccccc2C(=O)N1C[P+](c1ccccc1)(c1ccccc1)c1ccccc1.[Br-]` was tested. Which T/C (P388 [4]) did it give?
**A.** 136%

**Q.** How did the T/C (P388 [3]) turn out when `O.O=C1c2ccccc2C(=O)N1CCC[P+](c1ccccc1)(c1ccccc1)c1ccccc1.[Br-]` was run?
**A.** 151%

**Q.** Which T/C (P388 [5]) does the source give for `O=C1c2ccccc2C(=O)N1CCCC[P+](c1ccccc1)(c1ccccc1)c1ccccc1.[Br-]` here?
**A.** 121%

**Q.** With `CCCC[P+](CCCC)(CCCC)CCN1C(=O)c2ccccc2C1=O.O.[Br-]` as the molecule, how does the T/C (P388 [6]) read?
**A.** 116%

**Q.** For `N#CCC[P+](CCC#N)(CCC#N)CCN1C(=O)c2ccccc2C1=O.O.[Br-]`, which T/C (P388 [7]) is on record?
**A.** 117%

**Q.** With `O=C1c2ccccc2C(=O)N1CC[P+](Cc1ccccc1)(Cc1ccccc1)Cc1ccccc1.[Br-]` as the molecule, how does the T/C (P388 [7]) read?
**A.** 112%

**Q.** How did the T/C (P388 [7]) turn out when `O=C1c2ccccc2C(=O)N1CC[P+](C1CCCCC1)(C1CCCCC1)C1CCCCC1.[Br-]` was run?
**A.** 118%

**Q.** For `COc1ccc([P+](CCN2C(=O)c3ccccc3C2=O)(c2ccc(OC)cc2)c2ccc(OC)cc2)cc1.O.[Br-]`, which T/C (P388 [8]) is on record?
**A.** 134%

**Q.** For `Cc1ccc([P+](CCN2C(=O)c3ccccc3C2=O)(c2ccc(C)cc2)c2ccc(C)cc2)cc1.O.[Br-]`, which T/C (P388 [2]) is on record?
**A.** 134%

**Q.** Which T/C (P388 [2]) does the source give for `O.O=C1c2ccccc2C(=O)N1CC[P+](c1ccc(Cl)cc1)(c1ccc(Cl)cc1)c1ccc(Cl)cc1.[Br-]` here?
**A.** 110%

**Q.** For `O.O=C1c2cccc([N+](=O)[O-])c2C(=O)N1CC[P+](c1ccccc1)(c1ccccc1)c1ccccc1.[Br-]`, which T/C (P388 [9]) is on record?
**A.** 109%

**Q.** With `Cc1cccc2c1C(=O)N(CC[P+](c1ccccc1)(c1ccccc1)c1ccccc1)C2=O.[Br-]` as the molecule, how does the T/C (P388 [1]; dose 3.13 mg/kg) read?
**A.** 140%

**Q.** How did the T/C (P388 [2]) turn out when `Cc1ccc2c(c1)C(=O)N(CC[P+](c1ccccc1)(c1ccccc1)c1ccccc1)C2=O.[Br-]` was run?
**A.** 139%

**Q.** Which T/C (P388 [7]) does the source give for `O.O=C1c2ccc([N+](=O)[O-])cc2C(=O)N1CC[P+](c1ccccc1)(c1ccccc1)c1ccccc1.[Br-]` here?
**A.** 107%

**Q.** Which T/C (P388 [7]) does the source give for `O=C1C=CC(=O)N1CC[P+](c1ccccc1)(c1ccccc1)c1ccccc1.[Br-]` here?
**A.** 120%

**Q.** How did the T/C (P388 [7]) turn out when `O.O=C1C2CC=CCC2C(=O)N1CC[P+](c1ccccc1)(c1ccccc1)c1ccccc1.[Br-]` (stereo unspecified) was run?
**A.** 115%

**Q.** With `O.O=C1c2ccccc2C(=O)N1CC[P+](c1ccccc1)(c1ccccc1)c1ccccc1.[Cl-]` as the molecule, how does the T/C (P388 [2]) read?
**A.** 133%

**Q.** `Br.O.[Br-].c1ccc([P+](CCN2Cc3ccccc3C2)(c2ccccc2)c2ccccc2)cc1` was tested. Which T/C (P388 [2]) did it give?
**A.** 118%

**Q.** `COCC[P+](c1ccccc1)(c1ccccc1)c1ccccc1.[Br-]` was tested. Which T/C (P388 [3]) did it give?
**A.** 123%

**Q.** With `O.O=c1c2cc3c(=O)n(CC[P+](c4ccccc4)(c4ccccc4)c4ccccc4)c(=O)c3cc2c(=O)n1CC[P+](c1ccccc1)(c1ccccc1)c1ccccc1.[Br-].[Br-]` as the molecule, how does the T/C (P388 [7]) read?
**A.** 18%

**Q.** What about the Activity (Mus musculus) of the same molecule?
**A.** Toxic

**Q.** How did the T/C (P388 [7]) turn out when `O=C1c2ccccc2C(=O)N1CCP(=O)(c1ccccc1)c1ccccc1` was run?
**A.** 106%
